The results in this text go back to PubChem BioAssay AID624316 (Broad Institute, 2012).

The structures appear in SMILES notation. Values joined by “and” are separate entries in the source; they are usually repeats but may differ in a detail not shown here. Equal entries are not always repeated. Active and inactive are the calls of the source.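 Rule for the calls: active = compounds lowering reporter light with a fitted AC50 at or below twice their top valid dose; inconclusive = flat partial inhibition or an unreliable curve fit; inactive = the rest.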 Bounds are passed on as bounds.

The assay has as its system SK-MEL-5 TRPM1 promoter luciferase reporter, 24 h. Description: decrease of TRPM1 reporter luminescence in SK-MEL-5 – cell-based, dry powder samples, set 4, MITF inhibitor project, dose response (AID 624316). In a few lines: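 Test system: SK-MEL-5 melanoma line stably carrying TRPM1 promoter–luciferase reporter; buffer or medium: DMEM without phenol red plus 10% FBS; dosing: compounds pinned into wells as DMSO solutions; timing: 24 h compound treatment at 37 °C; measured by: SteadyGlo luciferase luminescence; benchmarks: parthenolide as positive control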
`CC(=O)N(C)C1=C(N2CCOCC2)C(=O)c2ccccc2C1=O`: the concentration at half-maximal activity (AC50) (in general, the concentration at which the activity in the assay is half-maximal) is 1.89 µM.

As to `C=CCNC1=C(Cl)C(=O)c2ccccc2C1=O`, the AC50 was 1.67 µM and 2.18 µM.

Take `COc1ccc(C2=C(N)C(=O)c3ccccc3C2=O)cc1`: the AC50 was 25.1 µM.

`O=C1C(NCCCN2CCOCC2)=C(Nc2ccccc2)C(=O)c2ccccc21`: the AC50 is 4.03 µM.

Regarding `CC(=O)NC1=C(c2ccc3c(c2)oc2ccccc23)C(=O)c2ccccc2C1=O`, the AC50 is 1.59 µM.

For `CN1CCN(C2=C(Nc3ccccc3)C(=O)c3ccccc3C2=O)CC1`, the AC50 was 4.78 µM.

As to `O=C(NC1=C(N2CCCCC2)C(=O)c2ccccc2C1=O)c1ccccc1`, the AC50 is 25.6 µM.

Consider `COc1cccc(C2=C(NC(=O)c3ccccc3)C(=O)c3ccccc3C2=O)c1`, for which the AC50 is 13.9 µM.

`CC1CCN(CC(CS(=O)(=O)c2ccc([N+](=O)[O-])cc2)N2CCC(C)CC2)CC1` (stereo unspecified): the AC50 was 4.72 µM.

As to `COc1ccc(C2=C(NC(=O)c3ccc4ccccc4c3)C(=O)c3ccccc3C2=O)cc1`, the AC50 was > 70 µM (inactive).

As to `COc1ccc(C2=C(NC(C)=O)C(=O)c3ccccc3C2=O)cc1`, the AC50 is 5.44 µM.

In the case of `O=C(NC1=C(N2CCSCC2)C(=O)c2ccccc2C1=O)c1ccc(Br)cc1`, the AC50 was 8.75 µM.

For the molecule `O=C1C(Nc2ccccc2)=C(NS(=O)(=O)c2ccccc2[N+](=O)[O-])C(=O)c2ccccc21`, the AC50 was 29 µM.

Regarding `COc1ccc(C2=C(NC(=O)c3cccc(Cl)c3)C(=O)c3ccccc3C2=O)cc1`, the AC50 was 19.9 µM.

Consider `O=C(NC1=C(c2ccc(OC(F)(F)F)cc2)C(=O)c2ccccc2C1=O)c1ccccc1`, for which the AC50 is 32 µM.

`NC1=C(c2ccc(OC(F)(F)F)cc2)C(=O)c2ccccc2C1=O`: the AC50 is 16.3 µM.

`C=CCNC1=C(N(C)C(C)=O)C(=O)c2ccccc2C1=O`: the AC50 is 0.107 µM.

Take `O=C(NC1=C(c2ccc(OC(F)(F)F)cc2)C(=O)c2ccccc2C1=O)c1ccc(Br)cc1`: the AC50 is 20.5 µM.

For the molecule `NC1=CC(=O)c2ccccc2C1=O`, the AC50 is 1.41 µM.

In the case of `CCN1CCN(C2=C(N(C)C(C)=O)C(=O)c3ccccc3C2=O)CC1`, the AC50 was 0.367 µM.

For `CCN1CCN(C2=C(NC(=O)c3ccccc3)C(=O)c3ccccc3C2=O)CC1`, the AC50 was 0.582 µM.

Turning to `CC(=O)NC1=C(c2ccc(Oc3ccccc3)cc2)C(=O)c2ccccc2C1=O`, the AC50 was 14.8 µM.

In the case of `CC(=O)NC1=C(c2cccc(Cl)c2)C(=O)c2ccccc2C1=O`, the AC50 was 3.93 µM.

Regarding `C=CCNC1=C(NS(=O)(=O)c2ccc(Br)cc2)C(=O)c2ccccc2C1=O`, the AC50 was 7.27 µM.

For `CCN(CC)CCCNC1=C(N(C)C(C)=O)C(=O)c2ccccc2C1=O`, the AC50 is 0.188 µM.

In the case of `O=C1C(NS(=O)(=O)c2cccs2)=C(N2CCOCC2)C(=O)c2ccccc21`, the AC50 was 9.86 µM.

Turning to `O=C(NC1=C(N2CCCCC2)C(=O)c2ccccc2C1=O)c1ccc(Br)cc1`, the AC50 is 36.2 µM.

`C=C1C(=O)OC2C1CC/C(C)=C\CCC1(C)OC21` (stereo unspecified): the AC50 is 4.91 µM.

As to `O=C1C(NS(=O)(=O)c2ccc(Br)cc2)=C(N2CCN(c3ccccc3)CC2)C(=O)c2ccccc21`, the AC50 was 17.1 µM.

`O=C(NC1=C(c2ccccc2)C(=O)c2ccccc2C1=O)c1ccco1`: the AC50 is 8.11 µM.

For `C=CCNC1=C(NCCCN2CCOCC2)C(=O)c2ccccc2C1=O`, the concentration at half-maximal activity (AC50) is 7.39 µM.

As for `O=C1C(NS(=O)(=O)c2ccc(Br)cc2)=C(N2CCSCC2)C(=O)c2ccccc21`, the AC50 was 9.91 µM.

On to `CCN1CCN(C2=C(NS(=O)(=O)c3ccc(Br)cc3)C(=O)c3ccccc3C2=O)CC1`, for which the AC50 is 4.06 µM.

For `O=C(NC1=C(N2CCOCC2)C(=O)c2ccccc2C1=O)c1ccc(Br)cc1`, the AC50 was 11.3 µM.

For the molecule `O=C1C(NS(=O)(=O)c2ccccc2)=C(N2CCCCC2)C(=O)c2ccccc21`, the AC50 is 28.3 µM.

On to `CCN(CC)CCCNC1=C(Nc2ccccc2)C(=O)c2ccccc2C1=O`, for which the AC50 is 2.38 µM.

Take `O=C(NC1=C(c2ccc(OC(F)(F)F)cc2)C(=O)c2ccccc2C1=O)c1ccco1`: the AC50 is 21 µM.

For the molecule `CN1CCN(C2=C(NC(=O)c3ccccc3)C(=O)c3ccccc3C2=O)CC1`, the AC50 was 0.508 µM.

`O=C1C(Nc2ccccc2)=C(N2CCOCC2)C(=O)c2ccccc21`: the AC50 is 5.81 µM and 4.63 µM.

On to `C=CCNC1=C(NCCN(CC)CC)C(=O)c2ccccc2C1=O`, for which the AC50 was 1.75 µM.

With `CCN1CCN(C2=C(Nc3ccccc3)C(=O)c3ccccc3C2=O)CC1`, the AC50 was 0.689 µM.

Regarding `COc1ccc(C2=C(NC(=O)c3ccccc3OC)C(=O)c3ccccc3C2=O)cc1`, the half-maximal activity concentration (AC50) is 15.7 µM.

In the case of `CCN(CC)CCCCNC1=C(Nc2ccccc2)C(=O)c2ccccc2C1=O`, the AC50 was 2.87 µM.

For `COc1cccc(-c2cc(C(=O)NC3=C(Cl)C(=O)c4ccccc4C3=O)ccc2OC)c1`, the AC50 is 3.3 µM.

Regarding `O=C(NC1=C(N2CCOCC2)C(=O)c2ccccc2C1=O)c1ccccc1`, the AC50 is 6 µM.

`CC(=O)NC1=C(c2ccccc2)C(=O)c2ccccc2C1=O`: the AC50 was 5.51 µM.

In the case of `O=C1C=C(Nc2ccccc2)C(=O)c2ccccc21`, the AC50 is 4.07 µM.

`C=CCNC1=C(N2CCN(C)CC2)C(=O)c2ccccc2C1=O`: the AC50 was 3.74 µM.

For `CCN(CC)CCNC1=C(Nc2ccccc2)C(=O)c2ccccc2C1=O`, the AC50 was 1.66 µM.

On to `O=C1C(NS(=O)(=O)c2ccc(Br)s2)=C(N2CCSCC2)C(=O)c2ccccc21`, for which the AC50 was 20.5 µM.

As to `COc1ccc(C2=C(NC(=O)c3ccc(OC)cc3-c3cccc(OC)c3)C(=O)c3ccccc3C2=O)cc1`, the AC50 was > 70 µM (inactive).

Turning to `CN1CCN(C2=C(NS(=O)(=O)c3ccccc3)C(=O)c3ccccc3C2=O)CC1`, the AC50 is 0.614 µM.

Take `COC1=C(NS(=O)(=O)c2ccccc2)C(=O)c2ccccc2C1=O`: the AC50 is 6.65 µM.

On to `Cc1ccc(C(=O)NC2=C(c3ccc(OC(F)(F)F)cc3)C(=O)c3ccccc3C2=O)o1`, for which the AC50 was 15.4 µM.

Consider `C[C@@H](NC1=C(Nc2ccccc2)C(=O)c2ccccc2C1=O)c1ccccc1`, for which the AC50 is 9.76 µM.

Take `COc1ccc(C(=O)NC2=C(c3ccccc3)C(=O)c3ccccc3C2=O)cc1`: the AC50 is 10.9 µM.

As for `O=C(NC1=C(N2CCN(c3ccccc3)CC2)C(=O)c2ccccc2C1=O)c1ccccc1`, the AC50 was 15 µM.

Regarding `O=C1C(NS(=O)(=O)c2cccs2)=C(N2CCCCC2)C(=O)c2ccccc21`, the AC50 was 21.7 µM.

Turning to `O=C(NC1=C(N2CCSCC2)C(=O)c2ccccc2C1=O)c1ccccc1`, the AC50 was 3.61 µM.

Take `C=CCNC1=C(N2CCSCC2)C(=O)c2ccccc2C1=O`: the AC50 was 2.81 µM.

In the case of `O=C1C(NS(=O)(=O)c2ccc(Br)cc2)=C(c2ccc(OC(F)(F)F)cc2)C(=O)c2ccccc21`, the AC50 was 12 µM.

Take `C=CCNC1=C(N2CCCCC2)C(=O)c2ccccc2C1=O`: the AC50 was 0.538 µM.

For `CCN1CCN(C2=C(NS(=O)(=O)c3cccs3)C(=O)c3ccccc3C2=O)CC1`, the AC50 is 1.73 µM.

As to `O=C1C(NS(=O)(=O)c2ccc(Br)s2)=C(N2CCCCC2)C(=O)c2ccccc21`, the AC50 is 19.3 µM.

As to `NC1=C(NC(=O)c2ccccc2)C(=O)c2ccccc2C1=O`, the AC50 was 4.37 µM.

With `C=CCNC1=C(N2CCOCC2)C(=O)c2ccccc2C1=O`, the AC50 is 1.54 µM.
